# Source: ChEMBL document CHEMBL2176911 (J Med Chem, 2012)
# The source made the active and inactive calls. The calls are words filed in the database; no cut-off is given here.
# How the values were obtained:
# [1] = target: Casein kinase II subunit alpha (Mus musculus, UniProt Q60737); experiment: Binding affinity to CSNK2A1 in mouse brain homogenate after 3 hrs by competition affinity chromatographic analysis; assay type: tissue-based
# Procedure, shortened: (§1)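 Mouse brain lysate applied to a KinAffinity matrix of mixed immobilized broad-spectrum kinase inhibitors at highest loading density, with increasing concentrations of free inhibitor added. […] Separate titrations of the immobilized ligands gave BC50 values.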
# [2] = target: Casein kinase II subunit beta (Mus musculus) (UniProt P67871); experiment: Binding affinity to CK2 beta subunit in mouse HT22 cell lysate by Western blot analysis; assay type: cell-free; conditions: HT-22
# Procedure, shortened: (§2)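 Bead pull-down from HT22 cell or mouse brain extracts, with ethanolamine beads lacking ligand as control. Specificity was tested by adding excess free inhibitor to the extracts before binding.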
# [3] = target: Cyclin-dependent kinase 2/cyclin A (Homo sapiens, UniProt P24941); experiment: Inhibition of CDK2/cyclin A using [gamma33P]ATP after 30 mins by scintillation counting; assay type: protein-complex assay
# Procedure, shortened: (§3)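 Panel of purified kinases (recombinant from several species plus native enzymes), each assayed radiometrically over a range of inhibitor concentrations; IC50 in μM calculated from the dose-response curves.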
# HT-22 [4] = experiment: Neuroprotective activity against glutamate-induced toxicity in mouse HT22 cells after 24 hrs by MTS assay; assay type: functional, cell-based
# [5] = target: Glycogen synthase kinase-3 beta (Homo sapiens, UniProt P49841); experiment: Inhibition of human recombinant GSK3beta expressed in insect cells using YRRAAVPPSPSLSRHSSPHQ-phosphoS-EDEEE as substrate and [gamma33P]ATP after 30 mins by scintillation counting
# Protein VAC14 homolog = Protein VAC14 homolog (Mus musculus, UniProt Q80WQ2); experiment: Binding affinity to VAC14 in mouse brain homogenate after 3 hrs by competition affinity chromatographic analysis; assay type: tissue-based; procedure, shortened: as §1
# HT-22 [6] = experiment: Inhibition of GSK3-mediated […] phosphorylation in mouse HT22 cells at 0.01 to 10 uM after 24 hrs by Western blot analysis in presence of MG132; assay type: cell-based
# [7] = target: Interleukin-1 receptor-associated kinase 1 (Homo sapiens, UniProt P51617); experiment: Binding affinity to IRAK1
# [8] = target: Homeodomain-interacting protein kinase 3 (Homo sapiens, UniProt Q9H422); experiment: Binding affinity to HIPK3
# [9] = Inhibition of CK2 at 10 uM after 30 mins
# [10] = target: T1, Dual specificity tyrosine-phosphorylation-regulated kinase 2 (Homo sapiens) (UniProt Q92630); experiment: Inhibition of human recombinant GST-tagged DYRK2 expressed in Escherichia coli using KKISGRLSPIMTEQ as substrate at 10 uM after 30 mins
# T1 sequence (whole entry): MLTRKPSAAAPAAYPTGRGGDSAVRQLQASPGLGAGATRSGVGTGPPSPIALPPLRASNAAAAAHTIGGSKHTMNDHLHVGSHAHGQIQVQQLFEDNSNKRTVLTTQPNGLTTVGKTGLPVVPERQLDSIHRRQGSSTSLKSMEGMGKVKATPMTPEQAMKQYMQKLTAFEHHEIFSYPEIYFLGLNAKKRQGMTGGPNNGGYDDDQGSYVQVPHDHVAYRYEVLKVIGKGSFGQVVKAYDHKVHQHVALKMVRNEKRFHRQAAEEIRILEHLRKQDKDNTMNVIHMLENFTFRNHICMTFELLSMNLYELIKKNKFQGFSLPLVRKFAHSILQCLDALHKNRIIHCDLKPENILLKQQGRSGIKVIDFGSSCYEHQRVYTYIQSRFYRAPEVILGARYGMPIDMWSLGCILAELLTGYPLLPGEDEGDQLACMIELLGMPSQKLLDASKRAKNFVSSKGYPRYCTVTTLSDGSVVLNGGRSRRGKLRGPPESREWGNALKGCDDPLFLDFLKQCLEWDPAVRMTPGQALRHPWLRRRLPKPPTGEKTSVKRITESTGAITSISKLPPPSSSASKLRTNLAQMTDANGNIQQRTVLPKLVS
# Casein kinase II = Casein kinase II (Homo sapiens, UniProt P19784+P67870+P68400); experiment: Inhibition of human recombinant CK2 using RRREDEESDDEE as substrate and [gamma33P]ATP after 30 mins by scintillation counting; assay type: protein-complex assay
# Procedure, shortened: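 Purified recombinant kinase from a 26-enzyme panel, with inhibitor tested at various concentrations. IC50 in μM calculated from dose–response curves.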
# [11] = target: Glycogen synthase kinase-3 (Sus scrofa, UniProt B2LUN4+I6LNT8); experiment: Inhibition of pig GSK3alpha/beta isolated from brain using YRRAAVPPSPSLSRHSSPHQ-phosphoS-EDEEE as substrate and [gamma33P]ATP after 30 mins by scintillation counting; procedure, shortened: as §3
# [12] = Inhibition of CK2 at 1 uM after 30 mins
# [13] = Inhibition of starfish CDK1/cyclin B using histone H1 as substrate and [gamma33P]ATP after 30 mins by scintillation counting; set-up: species or system Asteroidea; procedure, shortened: as §3
# [14] = target: Protein VAC14 homolog (Mus musculus) (UniProt Q80WQ2); experiment: Binding affinity to VAC14 in mouse brain homogenate by Western blot analysis; assay type: tissue-based; procedure, shortened: as §2
# [15] = target: Homeodomain-interacting protein kinase 2 (Homo sapiens) (UniProt Q9H2X6); experiment: Inhibition of human recombinant GST-tagged HIPK2 expressed in Escherichia coli at 1 uM after 30 mins
# [16] = target: Dual specificity tyrosine-phosphorylation-regulated kinase 1A (Rattus norvegicus) (UniProt Q63470); experiment: Inhibition of DYRK1A in CD Sprague-Dawley rat brain assessed as inhibition of human APP-induced neurodegeneration after 3 hrs by fluorescence microscopic analysis
# [17] = Binding affinity to casein kinase 2
# [18] = target: Casein kinase II subunit alpha (Mus musculus) (UniProt Q60737); experiment: Binding affinity to CK2 alpha subunit in mouse brain homogenate by Western blot analysis; assay type: tissue-based; procedure, shortened: as §2
# [19] = target: T1, Dual specificity tyrosine-phosphorylation-regulated kinase 2 (Homo sapiens); experiment: Inhibition of human recombinant GST-tagged DYRK2 expressed in Escherichia coli using KKISGRLSPIMTEQ as substrate at 1 uM after 30 mins
# [20] = target: Casein kinase II subunit alpha' (Mus musculus, UniProt O54833); experiment: Binding affinity to CSNK2A2 in mouse brain homogenate after 3 hrs by competition affinity chromatographic analysis; assay type: tissue-based; procedure, shortened: as §1
# [21] = target: Glycogen synthase kinase-3 alpha (Homo sapiens, UniProt P49840); experiment: Binding affinity to GSK3A
# HT-22 [22] = experiment: Downregulation of GSK3 expression in mouse HT22 cells after 4 hrs by Western blot analysis; assay type: functional, cell-based
# [23] = target: Homeodomain-interacting protein kinase 2 (Homo sapiens) (UniProt Q9H2X6); experiment: Inhibition of human recombinant GST-tagged HIPK2 expressed in Escherichia coli at 10 uM after 30 mins
# [24] = Inhibition of Leishmania major recombinant CK1 expressed in Escherichia coli using RRKHAAIGpSAYSITA as substrate and [gamma33P]ATP after 30 mins by scintillation counting; procedure, shortened: as §3
# [25] = target: Dual specificity tyrosine-phosphorylation-regulated kinase 1A (Rattus norvegicus, UniProt Q63470); experiment: Inhibition of rat DYRK1A isolated from brain using KKISGRLSPIMTEQ as substrate and [gamma33P]ATP after 30 mins by scintillation counting
# HT-22 [26] = experiment: Binding affinity to GSK3beta1 in mouse HT22 cell lysate by Western blot analysis; assay type: cell-free; procedure, shortened: as §2
# [27] = target: Serine/threonine-protein kinase pim-3 (Homo sapiens) (UniProt Q86V86); experiment: Inhibition of human recombinant His6-tagged PIM3 expressed in Sf21 cells using RSRHSSYPAGT as substrate at 1 uM after 30 mins
compound,measurement,setting,value
O=C1NC(Nc2ccccc2)=N/C1=C\c1ccc2c(c1)OCO2,Kd(free),[1],326 nM
same,Activity,[2],Active
same,IC50,[3],> 30000 nM
same,Activity,HT-22 [4],Dose-dependent effect
same,IC50,[5],380 nM
same,Kd(free),Protein VAC14 homolog,15265 nM
same,inhibition,HT-22 [6],inactive
same,Kd,[7],930 nM
same,Kd,[8],230 nM
same,inhibition,[9],Active
same,inhibition,[10],Active
same,IC50,Casein kinase II,320 nM
same,IC50,[11],410 nM
same,inhibition,[12],Active
same,IC50,[13],> 30000 nM
same,Activity,[14],Active
same,inhibition,[15],Active
same,inhibition,[16],Dose-dependent effect
same,Activity,[17],Active
same,Activity,[18],Active
same,inhibition,[19],Active
same,Kd(free),[20],574 nM
same,Kd,[21],550 nM
same,Activity,HT-22 [22],inactive
same,inhibition,[23],Active
same,IC50,[24],≥ 10000 nM
same,IC50,[25],10 nM
same,Activity,HT-22 [26],Active
same,inhibition,[27],Active
